# Several values for one entry are separate records, joined by “and”; a condition that tells them apart may be missing. Equal entries are not always repeated.
# Assays:
# Rattus norvegicus [1] = assay: Biodistribution in the thyroid of rat, 15 min after administration; type: ADME, organism-based, Thyroid gland; settings: in vivo, 0.25 h
# In short: (§1)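 Male Sprague-Dawley rats (200-300 g) under ether anesthesia were given the 99mTc complex (0.5-20 μCi in 0.2 mL saline) iv via the femoral vein. Organs were taken at 2 or 15 min. Uptake is reported as % dose/organ, found by comparing tissue radioactivity with dilutions of the injected dose.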
# Rattus norvegicus [2] = assay: Biodistribution in the thyroid of rat, 2 min after administration; type: ADME, organism-based, Thyroid gland; settings: in vivo; in short: as §1
# Rattus norvegicus [3] = assay: Biodistribution in the blood of rat, 15 min after administration; type: ADME, organism-based; settings: in vivo, 0.25 h; in short: as §1
# Rattus norvegicus [4] = assay: Biodistribution in the blood of rat, 2 min after administration; type: ADME, organism-based; settings: in vivo; in short: as §1
# Rattus norvegicus [5] = assay: Biodistribution in the brain blood of rat, 15 min after administration; type: ADME, organism-based; settings: in vivo, 0.25 h
# In short: (§2)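 Rats (male Sprague-Dawley, 200-300 g) received the 99mTc complex iv (femoral vein, ether anesthesia; 0.5-20 μCi in 0.2 mL saline) and were sampled at 2 or 15 min. % dose/organ was converted to % dose/gram using mean organ weights (brain 1.65 g, blood 18 g). Brain:blood ratio was taken from these % dose/gram values.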
# Rattus norvegicus [6] = assay: Biodistribution in the brain blood of rat, 2 min after administration; type: ADME, organism-based; settings: in vivo; in short: as §2
# Rattus norvegicus [7] = assay: Biodistribution in the brain of rat, 15 min after administration; type: ADME, organism-based; settings: in vivo, 0.25 h; in short: as §1
# Rattus norvegicus [8] = assay: Biodistribution in the heart of rat, 15 min after administration; type: ADME, organism-based; settings: in vivo, 0.25 h; in short: as §1
# Rattus norvegicus [9] = assay: Biodistribution in the heart of rat, 2 min after administration; type: ADME, organism-based; settings: in vivo; in short: as §1
# Rattus norvegicus [10] = assay: Biodistribution in the kidneys of rat, 15 min after administration; type: ADME, organism-based, Kidney; settings: in vivo, 0.25 h; in short: as §1
# Rattus norvegicus [11] = assay: Biodistribution in the kidneys of rat, 2 min after administration; type: ADME, organism-based, Kidney; settings: in vivo; in short: as §1
# Rattus norvegicus [12] = assay: Biodistribution in the liver of rat, 15 min after administration; type: ADME, organism-based; settings: in vivo, 0.25 h; in short: as §1
# Rattus norvegicus [13] = assay: Biodistribution in the lungs of rat, 15 min after administration; type: ADME, organism-based, Lung; settings: in vivo, 0.25 h; in short: as §1
# Rattus norvegicus [14] = assay: Biodistribution in the lungs of rat, 2 min after administration; type: ADME, organism-based, Lung; settings: in vivo; in short: as §1
# Rattus norvegicus [15] = assay: Biodistribution in the muscle of rat, 15 min after administration; type: ADME, organism-based, Muscle tissue; settings: in vivo, 0.25 h; in short: as §1
# Rattus norvegicus [16] = assay: Biodistribution in the muscle of rat, 2 min after administration; type: ADME, organism-based, Muscle tissue; settings: in vivo; in short: as §1
# Rattus norvegicus [17] = assay: Biodistribution in the skin of rat, 15 min after administration; type: ADME, organism-based, Zone of skin; settings: in vivo, 0.25 h; in short: as §1
# Rattus norvegicus [18] = assay: Biodistribution in the spleen of rat, 15 min after administration; type: ADME, organism-based; settings: in vivo, 0.25 h; in short: as §1
# Rattus norvegicus [19] = assay: Biodistribution in the stomach of rat, 15 min after administration; type: ADME, organism-based; settings: in vivo, 0.25 h; in short: as §1
# Rattus norvegicus [20] = assay: Biodistribution in the stomach of rat, 2 min after administration; type: ADME, organism-based; settings: in vivo; in short: as §1
# Rattus norvegicus [21] = assay: Biodistribution in the spleen of rat, 2 min after administration; type: ADME, organism-based; settings: in vivo; in short: as §1
# Rattus norvegicus [22] = assay: Biodistribution in the skin of rat, 2 min after administration; type: ADME, organism-based, Zone of skin; settings: in vivo; in short: as §1
substance,measurement,setting,value
"(Syn-isomer) 99mTc-2,3-bis(2-thioacetamido)propanate",Biodistribution,Rattus norvegicus [1],0.07%
same,Biodistribution,Rattus norvegicus [2],0.22%
same,Biodistribution,Rattus norvegicus [3],2.04%
same,Biodistribution,Rattus norvegicus [4],5.37% and 2.46%
same,Biodistribution,Rattus norvegicus [5],5.82%
same,Biodistribution,Rattus norvegicus [6],5.33%
same,Biodistribution,Rattus norvegicus [7],1.08%
same,Biodistribution,Rattus norvegicus [8],0.43%
same,Biodistribution,Rattus norvegicus [9],2.46%
same,Biodistribution,Rattus norvegicus [10],2.22%
same,Biodistribution,Rattus norvegicus [11],7.8%
same,Biodistribution,Rattus norvegicus [12],18.6%
same,Biodistribution,Rattus norvegicus [13],3.38%
same,Biodistribution,Rattus norvegicus [14],9.18% and 2.77%
same,Biodistribution,Rattus norvegicus [15],18.1%
same,Biodistribution,Rattus norvegicus [16],8.43%
same,Biodistribution,Rattus norvegicus [17],15.7%
same,Biodistribution,Rattus norvegicus [18],0.79%
same,Biodistribution,Rattus norvegicus [19],4.51%
same,Biodistribution,Rattus norvegicus [20],1.85%
same,Biodistribution,Rattus norvegicus [21],0.7%
same,Biodistribution,Rattus norvegicus [22],9.18%
